High-throughput results from PubChem BioAssay.
In the library only some 2.6% were active in any assay of this set; here they are far more common.
NPY-Y1 PAM-ag: NPY-Y1 receptor potentiators or agonists, primary screen, cell-based. activation, % at 3.6 µM. Neuropeptide Y receptor type 1 (Homo sapiens), P25929. AID 1304, 2008. 0.37% of 220,000 active. NPY-Y1 expressing cells, potentiator/agonist activation; in the data active means activation above about 33%, passing the limit was not always enough;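 further: cells stimulated with NPY at EC10 then isoproterenol at EC100; 0% = low agonist plus stimulus and 100% = saturating agonist plus stimulus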
NPY2 pot ag: NPY-Y2 potentiators or agonists, primary screen, cell-based | Neuropeptide Y receptor type 2 (Homo sapiens), P49146 | cells expressing NPY-Y2, potentiator/agonist read-out | activation, % at 3.6 µM | 0.45% of 220,000 active | AID 1359, 2008; in the data active means activation above about 27%;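 further: cells stimulated with NPY near EC25 plus isoproterenol at EC100; 0% = vehicle plus submaximal agonist and 100% = vehicle plus saturating agonist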
Target sequence (P49146 whole entry, looked up): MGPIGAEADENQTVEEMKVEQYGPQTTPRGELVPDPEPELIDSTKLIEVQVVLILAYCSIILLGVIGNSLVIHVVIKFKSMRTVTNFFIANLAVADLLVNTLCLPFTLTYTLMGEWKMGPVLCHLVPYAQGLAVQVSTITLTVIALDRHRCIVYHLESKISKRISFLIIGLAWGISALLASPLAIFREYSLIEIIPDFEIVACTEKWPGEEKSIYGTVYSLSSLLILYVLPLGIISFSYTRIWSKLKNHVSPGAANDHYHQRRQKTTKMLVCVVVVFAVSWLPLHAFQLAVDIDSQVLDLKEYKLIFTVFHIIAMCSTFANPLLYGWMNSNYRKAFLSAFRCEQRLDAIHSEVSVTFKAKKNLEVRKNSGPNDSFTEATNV
MT stabilize HCS: microtubule stabilizers in HeLa cells, primary screen, imaging, high-content imaging. HeLa tubulin immunostaining HCS, 24 h; share of cells brighter than vehicle mean+2SD. % tubulin-high responders, % at 10 µM. 0.83% of 200,000 active;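 active means plate Z-score above 3 for both tubulin-high and condensed-nucleus cell shares, with cell loss under 80%, at 10 µM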;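 further: anti alpha tubulin signal scored within the nucleus-defined area of each cell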
NPY Y1 blocker: NPY-Y1 receptor antagonists, primary screen, cell-based; Neuropeptide Y receptor type 1 (Homo sapiens), P25929; HEK293-CNG Y1 cells, membrane potential fluorescence; NPY at EC95, then isoproterenol; inhibition, % at 3.6 µM; 1% of 200,000 active;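 active means inhibition above the campaign mean inhibition of all tested compounds plus 3 SD, cut at about 20% in these data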;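 further: 0% = DMSO wells given NPY plus isoproterenol and 100% = isoproterenol alone without NPY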
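material = HEK293 cells with Y1 receptor plus CNG channel | also added = NPY 25 nM then isoproterenol 1 µM plus Ro 20-1724 25 µM | schedule = dye 3 h, compound 60 min room temperature, stimulation 45 min | measured by = membrane potential fluorescence | benchmarks = high control isoproterenol alone, low control NPY with isoproterenol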
NPY Y2 blocker: NPY-Y2 receptor antagonists, primary screen, cell-based. Neuropeptide Y receptor type 2 (Homo sapiens), P49146. NPY-Y2 expressing cells, antagonist mode. inhibition, % at 2.7 µM. 0.99% of 140,000 active. AID 793, 2007; in the data active means inhibition above about 17%;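 further: 0% = vehicle with agonist challenge and 100% = reference antagonist with challenge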
bCat nuc transl: modulators of beta-catenin nuclear translocation, primary screen, imaging, HeLa cells, immunofluorescence, high-content; AID 1665, 2009; 0.3% of 190,000 active; nuclear translocation activity, % at 5 µM;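 active means nuclear translocation activity above 50% at 5 µM, with a well cell count of 50 or more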;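 further: per-cell ratio of nuclear to cytoplasmic median beta-catenin stain intensity; plate controls were DMSO negative control for no effect and GSK-3 inhibitor IX positive control for full effect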
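Test system: human HeLa cells, endogenous beta-catenin. Times: 24 h compound exposure, 37°C. Measured by: beta-catenin immunofluorescence imaging with DAPI.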
Active calls of the source: *; x = no result given.

SMILES | NPY-Y1 PAM-ag | NPY2 pot ag | MT stabilize HCS | NPY Y1 blocker | NPY Y2 blocker | bCat nuc transl
CCOC(=O)c1c(C)c(C(=O)Nc2ccc(N(C)C)cc2)c(C)n1CC | 12 | -14 | 13* | 9 | 5 | -4
CC1(C)SC(=S)N(/N=C/c2ccc(O)cc2)C1N(O)C(=O)Nc1ccc([N+](=O)[O-])cc1 (centres undefined) | 38 | 33* | 4 | -17 | -5 | -4
Cc1cc2nc(CSc3ccccc3)cc(=O)n2[nH]1 | 7 | 15 | 8 | 8 | x | 0
O=C(NCc1cccnc1)/C(=C/c1ccc(-c2cccc(C(F)(F)F)c2)o1)NC(=O)c1ccccc1 | -30 | -7 | 1 | 9 | 13 | 0
CCCCNC(=O)c1onc(CSc2ccccc2CC)c1C(=O)O | -22 | -51 | 3 | 21* | 14 | -1
O=C(NC1CCCCC1)C(c1ccc2ncccc2c1)N(Cc1ccccc1)C(=O)c1cccs1 (centres undefined) | -1 | -27 | 4 | 24* | 25* | -3
COc1ccccc1N=Nc1nc(-c2ccccc2)c(-c2ccccc2)[nH]1 | 26 | 22 | 6 | -7 | -3 | 2
Cn1cnnc1SCc1ccc(C(=O)N=Nc2c(O)n(Cc3ccc(Cl)cc3)c3ccccc23)cc1 | 47* | 46* | 1 | -8 | -2 | x
O=C(/C=C/c1ccco1)NC(=S)Nc1cccc(-c2nc3ccccc3s2)c1 | 10 | -8 | 39* | 1 | 2 | x
COc1cc(C2=NOC(C(=O)NCc3cccs3)C2)cc(OC)c1OC (centres undefined) | -13 | -2 | 27 | 5 | 3 | x
COc1ccccc1N1CCN(C(=O)c2ccc(Cl)c(S(=O)(=O)NCc3ccco3)c2)CC1 | 17 | 13 | 50* | -2 | 5 | 129*
COc1ccc(NC(=O)Cn2cnc3c(oc4nc5c(cc43)COC(C)(C)C5)c2=O)cc1 | 6 | -6 | x | x | x | 0
CCN(Cc1ccccc1)CC(O)COc1ccccc1 (centres undefined) | -28 | -13 | 2 | 10 | 7 | 4
NC(=O)c1ccc(SCC(=O)NC2CCCCC2)c([N+](=O)[O-])c1 | -3 | -4 | 2 | 0 | x | 0
Cc1cc(Br)ccc1SCC(=O)OCC(=O)N1CCN(C(=O)c2ccco2)CC1 | -62 | -36 | 6 | 15 | 8 | -2
O=C(c1ccc2c(c1)OCO2)N(Cc1ccco1)C1(C(=O)NC2CCCCC2)CCCCC1 | -44 | -7 | 4 | 51* | 28* | x
O=C1CCC(=O)N1c1nc2n(n1)C(c1ccccc1)C=C(c1ccc(Br)cc1)N2 (centres undefined) | 89* | 7 | 3 | -6 | 0 | -9
CCOc1ccc(-n2c(SCc3ccc(C#N)cc3)nnc2-c2cccnc2)cc1 | -17 | -11 | 5 | 45* | 26* | x
CCN(CC)c1nc2ccccc2c(N)c1-c1ccccc1 | -10 | -14 | 4 | 29* | 23* | 0
CC(C)(C)c1nn(-c2ccccc2)c2[nH]c(=O)c(CNc3ccc4c(c3)OCCO4)cc12 | 54* | 39* | 1 | -12 | -3 | x
Sc1oc(-c2ccccc2)cc1C=Nc1ccccc1 | 14 | 11 | 1 | -3 | 3 | x
CC(C)c1ccc(NC(=O)COc2ccc(F)cc2C(=O)c2cnn(-c3ccccc3)c2)cc1 | 1 | -4 | 20* | -5 | 1 | x
CCC(=O)/C=C1/Sc2ccccc2N1CC | -10 | -4 | 3 | -3 | -1 | 1
CCc1ccc2c(CN3CCc4ccccc43)cc(=O)oc2c1 | -2 | -9 | 6 | 22* | 22* | 0
CC(=O)n1cc(N(C(=O)CCl)c2ccc([N+](=O)[O-])cc2)c2ccccc21 | 69* | 54* | x | x | x | 2
SMILES | NPY-Y1 PAM-ag | NPY2 pot ag | MT stabilize HCS | NPY Y1 blocker | NPY Y2 blocker | bCat nuc transl
O=S1(=O)[C@H]2C[C@@H]3CC[C@]2(CN1Cc1cccc(F)c1)O3 | x | x | x | x | x | 0
Cc1nn(-c2ccccc2)c(Cl)c1/C=C1/C(=N)N2N=C(C(C)C)SC2=NC1=O | 5 | 5 | 9.9* | 6 | 0 | -3
COC(=O)c1ccccc1NC(=O)c1cccc(COc2ccccc2Cl)c1 | -14 | -23 | 46* | 5 | 10 | 123*
Nc1c2ccccc2nc2ccccc12 | 64* | 51* | x | x | x | 4
N#Cc1c(NC(=S)NC(=O)c2ccccc2)sc2c1CCCC2 | -10 | 8 | 2 | -5 | 1 | 1
CCOC(=O)c1[nH]c2ccc(OC)cc2c1NC(=S)N1CCN(c2ccccc2OC)CC1 | -3 | -2 | 20* | 1 | -2 | 2
Cc1cc(C)c(NC(=O)COc2ccccc2C(=O)Nc2ccc3c(c2)oc2ccccc23)c(C)c1 | -12 | 13 | 1 | 0 | 0 | x
Cc1cc(=O)oc(C)c1C(=O)Nc1c(C)n(C)n(-c2ccccc2)c1=O | -20 | -5 | 3 | -4 | -1 | -2
Cc1ccc(C)c(OCC(O)CN2C(C)CCCC2C)c1 (centres undefined) | -35 | -15 | 3 | 11 | 9 | x
O=C(NNC(=S)Nc1ccc(F)cc1)c1ccccc1OC(F)F | 4 | -8 | 2 | 2 | 3 | 0
CNc1ccc(/C=C(\C#N)c2ccccn2)cc1[N+](=O)[O-] | 8 | 6 | 2 | 4 | x | 2
CC(NCC(O)COC1CCC(C(C)(C)C)CC1)c1ccccc1 (centres undefined) | -31 | -23 | 4 | 18 | x | x
Nn1c(Cc2cccc3ccccc23)nnc1SCc1ccc(Cl)c(Cl)c1 | -4 | 8 | 4 | 2 | 4 | x
Cc1ccc(C)c(OCC(=O)Nc2nonc2NC(=O)COc2cc(C)ccc2C)c1 | -72 | -8 | 4 | 24* | 21* | 0
CC(C)(C)NC(=O)CON=C1c2ccccc2-c2ccccc21 | -1 | -4 | 3 | 10 | 8 | x
O=C(COC(=O)c1cc(NS(=O)(=O)c2cccs2)ccc1O)Nc1ccccc1 | 12 | 3 | x | x | x | -1
Cc1cc2c(c(SCC(=O)N(C)c3ccccc3)n1)C(=O)OC2 | 10 | 8 | 5 | 4 | 4 | x
O=C(COC(=O)c1ccc[nH]c1=O)NC1CCCCC1 | 0 | -7 | x | x | x | -1
C=CCn1c(C)cc(C2=NNC(=NCc3ccccc3)SC2)c1C | -6 | 1 | 15* | 3 | x | 37
O=c1ccc2ccc(OCc3nnc(-c4ccccc4Br)o3)cc2o1 | -31 | -6 | 4 | 6 | 13 | -3
COc1cc(C)ccc1OCCOCCOc1cc(C)c(C)cc1Br | -35 | 0 | 2 | 11 | 6 | 0
O=C(NC1CCCC1)C(c1ccsc1)N(Cc1ccco1)C(=O)Cc1cccs1 (centres undefined) | -35 | -32 | 2 | 62* | 38* | -5
Cc1cnc(C(=O)Nc2cccc3ncccc23)cn1 | 9 | 6 | 4 | 0 | 2 | -1
CC(C)(C)c1nc2ccccc2c2nnc(SCC(=O)Nc3nccs3)n12 | 4 | -7 | 42* | 2 | 1 | 40
